We go through 9 compounds from ChEMBL document CHEMBL1140224, “Dihydrofuro[3,4-c]pyridinones as inhibitors of the cytolytic effects of the pore-forming glycoprotein perforin” (J Med Chem, 2008).

Activity calls are given as the source filed them. The calls are words filed in the database; no cut-off is given here. A value given as a limit tells only on which side of the number the result lay.

Series [1] has as its target T1, Perforin-1 (Homo sapiens) (UniProt P14222).
T1 sequence (whole entry): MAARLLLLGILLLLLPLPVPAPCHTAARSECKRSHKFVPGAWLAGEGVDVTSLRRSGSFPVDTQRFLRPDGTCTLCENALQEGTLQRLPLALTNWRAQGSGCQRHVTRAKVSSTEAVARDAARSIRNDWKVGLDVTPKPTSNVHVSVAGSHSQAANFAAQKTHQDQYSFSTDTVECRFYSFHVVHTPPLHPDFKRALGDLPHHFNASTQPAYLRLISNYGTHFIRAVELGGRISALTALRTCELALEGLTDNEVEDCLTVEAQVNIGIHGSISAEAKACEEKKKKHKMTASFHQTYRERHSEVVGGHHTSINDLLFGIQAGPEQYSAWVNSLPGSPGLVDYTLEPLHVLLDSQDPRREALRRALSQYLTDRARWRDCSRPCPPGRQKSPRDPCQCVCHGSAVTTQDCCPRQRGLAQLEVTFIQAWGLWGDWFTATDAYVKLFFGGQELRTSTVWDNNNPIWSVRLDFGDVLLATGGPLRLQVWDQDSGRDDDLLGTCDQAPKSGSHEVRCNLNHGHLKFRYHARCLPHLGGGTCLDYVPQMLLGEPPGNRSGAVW
Kind of series: Inhibition of human KHYG-1 NK cells delivered perforin-mediated death of human K562 cells upto 20 uM preincubated for 20 mins with KHYG-1 cells measured after 30 mins by 51Cr release assay. In kind it is cell-based. The settings on record: in the assay text read “measured after 4 hrs” for “measured after 30 mins”. In outline:
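KHYG-1 NK cells (4 × 10^5/ml, RPMI + 0.1% BSA) given inhibitor up to 20 µM, 20 min at RT. K562 targets labeled with 75 µCi 51Cr for 90 min at 37 °C, added at effector:target 2:1, 4 h at 37 °C. % specific lysis from experimental, spontaneous and maximum release. Mean of triplicates ± SEM; inhibition relative to untreated control, DMSO vehicle control.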

The nature of series [2]: Cytotoxicity against human KHYG-1 cells assessed as cell viability upto 20 uM after 24 hrs by trypan blue exclusion assay. In kind it is cell-based. The settings on record: read-out: Activity. A digest of the protocol: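 KHYG-1 cells at 4 × 10^5 cells/ml in RPMI + 0.1% BSA, compound up to 20 µM added for 20 min at RT. RPMI 0.1% BSA added in place of targets, 4 h at 37 °C, then washed ×3 and held 18 to 24 h at 37 °C in complete medium. Trypan blue read: clear cells as percent of total. DMSO vehicle control.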

Another series relates to Salmonella typhimurium. The series can be described thus: Mutagenic activity in Salmonella Typhimurium TA100 by Ames assay. The series is classed as toxicity, organism-based. The following applies: salmonella enterica subsp. enterica serovar typhimurium.
In series [3] the target is Tumor necrosis factor ligand superfamily member 10 (Homo sapiens) (UniProt P50591). Kind of series: Inhibition of recombinant TRAIL-mediated death of human Jurkat T cells upto 20 uM after 30 mins by 51Cr release assay. In kind it is cell-based. In outline:
(§1)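 Fifty thousand 51Cr-labeled Jurkat cells preincubated with 20 µM final inhibitor for 30 min at 37 °C. Anti-Fas agonistic mAb CH11 or recombinant TRAIL, each at 250 ng/mL final, in RPMI with 1% BSA for 2 h. Controls were DMSO diluent and a non-inhibitor at the same concentration; SDS gave maximum release. Supernatant 51Cr γ-counted, triplicates, mean ± SEM.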

The target of series [4] is Pneumolysin (Streptococcus pneumoniae serotype 4 (strain ATCC BAA-334 / TIGR4)) (UniProt P0C2J9). The series can be described thus: Inhibition of Streptococcus pneumoniae pneumolysin-mediated lysis of sheep red blood cells. In outline: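 Single-point test at 20 µM compound, using the perforin/SRBC turbidity format with pneumolysin in place of perforin. Compound in DMSO is preincubated with the lytic protein for at least 30 min. Sheep red blood cells in RBC buffer are then added, and absorbance at 650 nm is read at 0 min and after 15 min at 37 °C. Matching DMSO serves as negative control.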

The target in series [5] is T2, Tumor necrosis factor ligand superfamily member 6 (Homo sapiens) (UniProt P48023).
T2 sequence (whole entry): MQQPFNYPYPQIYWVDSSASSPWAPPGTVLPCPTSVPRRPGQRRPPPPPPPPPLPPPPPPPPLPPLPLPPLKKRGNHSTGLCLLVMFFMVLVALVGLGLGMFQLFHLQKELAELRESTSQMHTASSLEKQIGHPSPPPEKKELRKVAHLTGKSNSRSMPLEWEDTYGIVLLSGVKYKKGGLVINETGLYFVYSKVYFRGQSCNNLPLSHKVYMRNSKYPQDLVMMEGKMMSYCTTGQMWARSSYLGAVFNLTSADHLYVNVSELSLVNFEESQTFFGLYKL
The series can be described thus: Inhibition of Fas ligand-mediated death of human Jurkat T cells upto 20 uM after 30 mins by 51Cr release assay. The series is classed as cell-based. In outline:
as §1

Series [6] addresses T1, Perforin-1 (Homo sapiens). Kind of series: Inhibition of human CD3-CD56+ NK cell delivered perforin-mediated death of human K562 cells upto 20 uM preincubated for 30 mins with human CD3-CD56+ NK cell measured after 4 hrs by 51Cr release assay. The series is classed as cell-based. In outline:
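Human CD3-CD56+ NK cells taken from donor buffy coats by Ficoll then negative MACS selection. Used same day or after up to 3 days in 100 U/mL IL-2. Up to 2 × 10^5 NK cells with inhibitor, DMSO or medium in RPMI 0.1% BSA, 30 min at RT. 1 × 10^4 51Cr-labeled K562 added, 4 h at 37 °C, % specific lysis, triplicates.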

Sequence of Tumor necrosis factor ligand superfamily member 10 (Homo sapiens) (P50591 whole entry): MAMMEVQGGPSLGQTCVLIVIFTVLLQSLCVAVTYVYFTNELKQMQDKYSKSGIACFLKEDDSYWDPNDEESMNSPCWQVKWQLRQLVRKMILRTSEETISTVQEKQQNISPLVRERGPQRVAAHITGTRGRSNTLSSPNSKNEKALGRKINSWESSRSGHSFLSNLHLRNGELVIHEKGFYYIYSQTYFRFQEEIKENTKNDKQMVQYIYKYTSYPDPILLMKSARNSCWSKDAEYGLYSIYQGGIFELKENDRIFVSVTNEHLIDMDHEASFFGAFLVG
Sequence of Pneumolysin (Streptococcus pneumoniae serotype 4 (strain ATCC BAA-334 / TIGR4)) (P0C2J9 whole entry): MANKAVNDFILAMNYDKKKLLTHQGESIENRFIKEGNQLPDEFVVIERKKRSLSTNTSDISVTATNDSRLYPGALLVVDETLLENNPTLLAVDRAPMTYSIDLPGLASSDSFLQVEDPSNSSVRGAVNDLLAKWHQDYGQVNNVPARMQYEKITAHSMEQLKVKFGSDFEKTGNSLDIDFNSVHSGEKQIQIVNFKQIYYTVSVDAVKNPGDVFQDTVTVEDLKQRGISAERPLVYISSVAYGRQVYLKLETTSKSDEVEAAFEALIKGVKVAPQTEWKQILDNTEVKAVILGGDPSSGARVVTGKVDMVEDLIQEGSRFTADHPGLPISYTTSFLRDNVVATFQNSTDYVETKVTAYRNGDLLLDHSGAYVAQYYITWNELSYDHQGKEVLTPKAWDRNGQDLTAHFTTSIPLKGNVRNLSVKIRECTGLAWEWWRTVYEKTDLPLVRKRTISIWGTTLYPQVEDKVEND

In the case of `COc1ccc2oc(/C=C3\OC(=O)c4c3cc(C)[nH]c4=S)cc2c1`, in series [1], the inhibition came out at 100%. For the same compound, the viability at 24 h in series [2] stood at 0%.
For `Cc1cc2c(c(=S)[nH]1)C(=O)O/C2=C\c1ccc(C)o1`, in the series on Salmonella typhimurium, the result was Active. Moreover, the outcome in series [3], in series [4] and in series [5] was inactive. For the same compound, the inhibition in series [1] was 50%; in series [6] it was above 70%. In addition, the viability at 24 h in series [2] was 72%.
The compound `Cc1cc2c(c(=O)[nH]1)C(=O)O/C2=C\c1cc2ccccc2s1` showed an inhibition in series [1] of 65%. Also, the viability at 24 h in series [2] was determined as 100%.
In series [1], `Cc1cc2c(c(=S)[nH]1)C(=O)O/C2=C\c1ccc(-c2ccccc2)s1` registered an inhibition of 100%. Further, the viability at 24 h in series [2] was 0%.
Consider `Cc1cc2c(c(=S)[nH]1)C(=O)O/C2=C\c1ccco1`, for which, in the series on Salmonella typhimurium, the result was Active.
Regarding `Cc1cc2c(c(=S)[nH]1)C(=O)O/C2=C\c1cccs1`, the Activity entry in the series on Salmonella typhimurium is “Not Active”.
Consider `Cc1cc2c(c(=S)[nH]1)C(=O)O/C2=C\c1cc2ccccc2[nH]1`, for which the inhibition in series [1] turned out to be 95%. Also, the viability at 24 h in series [2] is 0%.
In the case of `Cc1cc2c(c(=S)[nH]1)C(=O)O/C2=C\c1ccc[nH]1`, the Activity entry with Salmonella typhimurium was “Not Active”.
Take `Cc1cc2c(c(=S)[nH]1)C(=O)O/C2=C\c1csc2ccccc12`: in the series on Salmonella typhimurium, the Activity result is recorded as “Not Active”. Further, in series [1], the inhibition is 63%. Moreover, in series [2], the viability at 24 h was 88%.
